Results on nine molecules are retold here after ChEMBL document CHEMBL1139331, “Molecular modelling studies, synthesis and biological activity of a series of novel bisnaphthalimides and their development as new DNA topoisomerase II inhibitors” (Bioorg Med Chem, 2009).

Experiment [1] has as its system HT-29. The experiment can be described thus: Induction of apoptosis in human HT-29 cells assessed as hypodiploid DNA content at 0.5 uM after 48 hrs using propidium iodide staining by flow cytometry. Type of experiment: functional, cell-based. A digest of the protocol:
(§1)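 Cultured HT-29 cells were plated at 5 × 10⁵ per 6-cm dish the day before treatment, then exposed 48 h to 0.1–5 μM. Cells were washed in PBS and taken up in 0.1% sodium citrate, 0.1% Triton X-100 and 50 μg/ml PI for 30 min at 4 °C in the dark. Nuclei were run by flow cytometry with debris gated out by forward scatter, and % hypodiploid nuclei counted. Three experiments in triplicate.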

The test system of experiment [2] is HT-29. In words: Induction of apoptosis in human HT-29 cells after 48 hrs assessed as hypodiploid DNA content using propidium iodide staining by flow cytometry. Type of experiment: functional, cell-based. A digest of the protocol:
as §1

Experiment [3] deals with HT-29. In words: Induction of apoptosis in human HT-29 cells after 48 hrs using propidium iodide staining by flow cytometry in presence of Z-VAD-FMK. Type of experiment: functional, cell-based. In outline:
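HT-29 cells were pretreated with the general caspase inhibitor Z-VAD-FMK at 50 μM for 30 min before compound was added, then incubated 48 h. Nuclei were stained with PI in 0.1% citrate/0.1% Triton X-100 for 30 min at 4 °C in the dark. Hypodiploid % was scored by flow cytometry. Three experiments in triplicate; Bonferroni test.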

Experiment [4] concerns HT-29. In words: Cytotoxicity against human HT-29 cells after 72 hrs by MTT assay. Type of experiment: functional, cell-based. The conditions noted are these: HT-29, 72 h. In outline: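 HT-29 cells, grown in DMEM with 2 mM L-glutamine, 10% heat-inactivated FBS and 1% penicillin/streptomycin at 37 °C, seeded at 1 × 10⁵ cells/ml and exposed 72 h to a range of compound concentrations in DMSO. Cells were then given MTT 3 h, formazan dissolved in SDS/formamide lysis buffer pH 4.7, and absorbance read at 620 nm. Values are % of untreated control; IC50 is from ≥3 experiments.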

Experiment [5] addresses DNA topoisomerase 2-alpha (Homo sapiens) (UniProt P11388). In words: Inhibition of human recombinant topoisomerase 2alpha-mediated pBR322 DNA cleavage after 30 mins.
In experiment [6] the test system is HT-29. In words: Blockade of cell cycle progression in human HT-29 cells. The experiment is classed as functional, cell-based.
The test system of experiment [7] is HT-29. In words: Induction of apoptosis in human HT-29 cells assessed as hypodiploid DNA content at 0.1 uM after 48 hrs using propidium iodide staining by flow cytometry. Type of experiment: functional. A digest of the protocol:
as §1

For experiment [8], the target named is DNA topoisomerase 2-alpha (Homo sapiens) (UniProt P11388). In words: Inhibition of human recombinant topoisomerase 2alpha-mediated pBR322 DNA cleavage at 10 uM after 30 mins.

Activity calls are given as the source filed them. No cut-off for these calls is given here.

DNA topoisomerase 2-alpha (Homo sapiens), sequence (P11388 whole entry): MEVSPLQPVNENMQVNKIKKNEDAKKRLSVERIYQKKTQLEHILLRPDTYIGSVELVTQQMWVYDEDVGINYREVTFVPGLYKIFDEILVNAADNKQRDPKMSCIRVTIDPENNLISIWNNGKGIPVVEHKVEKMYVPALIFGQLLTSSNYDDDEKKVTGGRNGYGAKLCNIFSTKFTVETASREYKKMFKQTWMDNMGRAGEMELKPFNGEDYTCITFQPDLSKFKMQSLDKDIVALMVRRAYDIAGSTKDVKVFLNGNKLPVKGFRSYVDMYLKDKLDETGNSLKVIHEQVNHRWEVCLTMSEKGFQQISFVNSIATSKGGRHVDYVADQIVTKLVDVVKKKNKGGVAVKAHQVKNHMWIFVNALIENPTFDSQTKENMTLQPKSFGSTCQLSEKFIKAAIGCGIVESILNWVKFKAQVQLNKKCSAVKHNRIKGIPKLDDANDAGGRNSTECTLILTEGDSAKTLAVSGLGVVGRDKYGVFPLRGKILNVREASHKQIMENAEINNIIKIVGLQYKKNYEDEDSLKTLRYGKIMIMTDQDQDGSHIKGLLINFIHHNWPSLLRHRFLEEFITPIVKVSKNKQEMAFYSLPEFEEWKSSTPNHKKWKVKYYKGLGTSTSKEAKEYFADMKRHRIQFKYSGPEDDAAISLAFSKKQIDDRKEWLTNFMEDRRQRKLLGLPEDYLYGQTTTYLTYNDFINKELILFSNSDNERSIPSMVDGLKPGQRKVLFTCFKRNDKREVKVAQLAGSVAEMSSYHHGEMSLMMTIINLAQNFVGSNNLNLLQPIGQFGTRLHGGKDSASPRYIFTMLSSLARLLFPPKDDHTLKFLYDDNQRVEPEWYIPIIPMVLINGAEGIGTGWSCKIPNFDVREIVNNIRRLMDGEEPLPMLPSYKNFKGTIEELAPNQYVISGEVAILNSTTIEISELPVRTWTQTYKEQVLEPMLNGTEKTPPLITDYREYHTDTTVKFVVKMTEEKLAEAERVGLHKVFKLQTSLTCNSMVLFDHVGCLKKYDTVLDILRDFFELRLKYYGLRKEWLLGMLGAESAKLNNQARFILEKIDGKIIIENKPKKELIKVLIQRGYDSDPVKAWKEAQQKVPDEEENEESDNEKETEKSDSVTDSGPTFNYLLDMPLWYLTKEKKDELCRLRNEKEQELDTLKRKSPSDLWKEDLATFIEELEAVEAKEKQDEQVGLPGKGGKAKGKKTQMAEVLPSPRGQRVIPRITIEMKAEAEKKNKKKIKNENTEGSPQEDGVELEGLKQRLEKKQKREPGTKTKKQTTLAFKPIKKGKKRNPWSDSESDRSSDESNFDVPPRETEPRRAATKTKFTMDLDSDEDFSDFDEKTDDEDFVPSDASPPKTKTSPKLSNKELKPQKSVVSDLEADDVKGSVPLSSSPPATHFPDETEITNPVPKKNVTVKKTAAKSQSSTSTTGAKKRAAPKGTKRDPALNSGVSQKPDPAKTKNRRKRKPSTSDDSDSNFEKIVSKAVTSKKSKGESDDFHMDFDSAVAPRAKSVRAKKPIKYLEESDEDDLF

For `O=C1c2cccc3cc([N+](=O)[O-])cc(c23)C(=O)N1CCCNC1CC1NCCCN1C(=O)c2cccc3cc([N+](=O)[O-])cc(c23)C1=O` (stereo not given), the result with HT-29 [1] was Active. Besides, the Activity entry with HT-29 [2] was “Dose-dependent effect”. For the same molecule, the result (in the experiment on HT-29 [3]; in experiment [5]; in the experiment with HT-29 [6]) was inactive. The molecule also came in with a half-maximal inhibitory concentration (IC50) in the experiment on HT-29 [4] of 3.3 µM.
With `O=C1c2cccc3cc([N+](=O)[O-])cc(c23)C(=O)N1CCCNCCNCCCN1C(=O)c2cccc3cc([N+](=O)[O-])cc(c23)C1=O`, the Activity entry is “Dose-dependent effect” with HT-29 [2] and 40% in the experiment with HT-29 [7]. The outcome (with HT-29 [3]; in experiment [5]; in the experiment with HT-29 [6]) was inactive. Further, in the experiment with HT-29 [4], the IC50 came out at 0.501 µM.
Turning to `O=C1c2cccc3cc([N+](=O)[O-])cc(c23)C(=O)N1CCCCNCCNCCCNCCNCCCCN1C(=O)c2cccc3cc([N+](=O)[O-])cc(c23)C1=O`, the outcome in experiment [8] was Active. For the same molecule, half-maximal inhibition with HT-29 [4] (IC50) required 0.16 µM.
Take `C[C@@H]1CN(CCN2C(=O)c3cccc4cc([N+](=O)[O-])cc(c34)C2=O)C[C@H](C)N1CCN1C(=O)c2cccc3cc([N+](=O)[O-])cc(c23)C1=O`: in the experiment with HT-29 [4], the half-maximal inhibitory concentration (IC50) is 6.1 µM. In the experiment on HT-29 [6], the outcome was inactive.
In the experiment with HT-29 [4], `O=C1c2cccc3cc([N+](=O)[O-])cc(c23)C(=O)N1CCNCCNCCN1C(=O)c2cccc3cc([N+](=O)[O-])cc(c23)C1=O` had a half-maximal inhibitory concentration (IC50) of 0.2 µM. Also, the result (in experiment [5]; in the experiment with HT-29 [6]) was inactive.
For the molecule `O=C1c2cccc3cccc(c23)C(=O)N1CCCCNCCNCCCNCCNCCCCN1C(=O)c2cccc3cccc(c23)C1=O`, the IC50 in the experiment with HT-29 [4] came to 6.1 µM. That is a single-digit micromolar value.
In turn, `O=C1c2cccc3cc([N+](=O)[O-])cc(c23)C(=O)N1CCN1CC2CCC(C1)N2CCN1C(=O)c2cccc3cc([N+](=O)[O-])cc(c23)C1=O` gave a half-maximal inhibitory concentration (IC50) in the experiment on HT-29 [4] of 7.3 µM. Further, the outcome in the experiment with HT-29 [6] was inactive.
For `O=C1c2cccc3cccc(c23)C(=O)N1CCNCCCNCCN1C(=O)c2cccc3cccc(c23)C1=O` [ELINAFIDE], 0.038 µM corresponded to half-maximal inhibition with HT-29 [4] (IC50).
`O=C1c2cccc3cc([N+](=O)[O-])cc(c23)C(=O)N1CCN1CCN(CCN2C(=O)c3cccc4cc([N+](=O)[O-])cc(c34)C2=O)CC1`: in the experiment with HT-29 [4], it took 2.1 µM to reach half-maximal inhibition (IC50). The outcome with HT-29 [6] was inactive.
